Measurements pooled from the literature.
Each line is one published result; the experiments were not run side by side.
ABCB11: Bile salt export pump (ABCB11, Homo sapiens, UniProt O95342)
KCNH2: Voltage-gated inwardly rectifying potassium channel KCNH2 (KCNH2, Homo sapiens, UniProt Q12809)

CC(C)NC(=O)COc1cccc(-c2nc(Nc3ccc4[nH]ncc4c3)c3ccccc3n2)c1
IC50 (ABCB11; transporter uptake, inhibitor, radiometric): > 1 µM

CCn1c(=O)c(-c2cc[nH]n2)cc2c(C)nc(N)nc21
CC50 (RD; cell growth or viability, MTT): 6.53 µM

Cn1c(=O)c2[nH]cnc2n(C)c1=O
MRT(0-t) (male Sprague-Dawley rat, plasma; intravenous, 22.5 mg/kg): 2.61 h

CN1C[C@H](COc2nccc3c(NCc4ccco4)cc(Cl)nc23)OC1=O
inhibition (KCNH2; ion current, inhibitor; HEK293; 3 µM): 7%

N[C@H]1C(O)O[C@H](CO)[C@@H](O)[C@@H]1O (stereo partly shown)
viability (Caco-2; cell growth or viability, CCK-8; 50 mM): 97.9%

C[C@H]1Oc2cc(cnc2N)-c2c(nn(C)c2C#N)CN(C)C(=O)c2ccc(F)cc21
MRT(0-inf) (male Sprague-Dawley rat, plasma; oral, 5 mg/kg, single dose): 8.14 h

CCOC(=O)C1=C(CN2CCC[C@@H]2C(=O)Nc2ccc(B(O)O)cc2)NC(c2nccs2)=N[C@H]1c1ccc(F)cc1Br
inhibition (KCNH2; ion current, inhibitor, patch clamp; HEK293; 30 µM, pH 7.4): 83%

CC(=O)N1CCC(C(=O)N2CCN3C(=O)c4cc(-c5ccccc5)ccc4NC(=O)C3C2)CC1 (stereo not shown)
inhibition (KCNH2; ion current, inhibitor, patch clamp; HEK293; 100 µM): 56.8%

CC(C)n1ncc2c(C(=O)NCC3(C)CNC3)cc(C3CC3)nc21
viability (RD; cell growth or viability, neutral red; 0.33 µM): 98.1%

COc1cccc(OC)c1-c1cc(C(=O)NC2(C(=O)O)C3CC4CC(C3)CC2C4)nn1-c1ccc(C(=O)N(C)CCCN(C)CCCN(C)C(=O)CN2CCN(CC(=O)[O-])CCN(CC(=O)[O-])CCN(CC(=O)[O-])CC2)cc1C(C)C.[177Lu+3] (stereo not shown)
tracer uptake (HT-29; bone; 4 h, tumour-bearing): 1.8 %ID/g

COc1nc(-c2cccc(-c3ccccc3)c2C)ccc1CNCCNC(=O)CCCCCCCCCCC(=O)N1CCN(CCNC(=O)c2cc3c(=O)n4cccc(C)c4nc3n(CCc3cccs3)c2=N)CC1
MRT(0-t) (male Sprague-Dawley rat, plasma; intraperitoneal, 4 mg/kg): 7.1 h

COc1ccc2c(c1)CN(C(=O)CCN1CCC(Cc3ccccc3)CC1)CC[S@@+]2[O-]
Tmax (male human, plasma; intravenous, 0.6 mg/kg, healthy volunteers): 0 h

O=C(COc1ccc(Cl)cc1)NC12CC(c3nnc([C@H]4C[C@@H](OC(F)(F)F)C4)o3)(C1)C2
Tmax (human, plasma; oral, 45 mg, multiple doses, once daily, steady state, healthy volunteers): 4.03 h

COc1cc(N)c(Cl)cc1C(=O)NC1CCN(CCCOc2ccc(F)cc2)CC1OC (stereo not shown)
inhibition (KCNH2; ion current, inhibitor, patch clamp; HEK293; 10 nM, pH 7.4): 39%

CC(C)n1cc(C#N)c2cc(-n3cc(C(=O)O)cn3)ccc21
Tmax (human, plasma; oral, 50 mg, single dose, fasted, healthy volunteers): 2.75 h

NC/C(=C\F)COc1cccc(Cn2c(=S)[nH]c(=O)c3[nH]cnc32)c1
inhibition (ABCB11; transporter uptake, inhibitor, radiometric; 30 µM): < 50%
